Measured values reported in ChEMBL document CHEMBL1155433, “Benzimidazole Thumb Pocket I finger-loop inhibitors of HCV NS5B polymerase: improved drug-like properties through C-2 SAR in three sub-series” (Bioorg Med Chem Lett, 2010).
Values after ≈ are worked out from the molar mass of the structure shown.

Columns and labels:
[1] = test system: Hepatitis C virus; experiment: Inhibition of HCV 1b NS5Bdelta21 polymerase assessed as [3H]UTP incorporated into the biotinylated primer after 90 mins by scintillation counting; type: functional, Hepatitis C virus subtype 1b
[2] = Cytotoxicity against human HuH7 cells; type: cell-based, Huh-7; conditions: read-out: TC50 (the source's name)
[3] = test system: Hepatitis C virus; experiment: Antiviral activity against HCV1b in human Huh7 cells assessed as reduction of viral RNA replication after 72 hrs by luciferase reporter assay; type: functional, organism-based, Hepacivirus hominis; conditions: genotype 1b, Huh-7, 72 h
[4] = Inhibition of calf thymus DNA-directed RNA polymerase 2 assessed as [33P]UTP incorporated into the RNA after 120 mins by scintillation counting; parameters: species or system Bos taurus
[5] = molecular target: Cytochrome P450 2C19 (Homo sapiens, UniProt P33261); experiment: Inhibition of CYP2C19; type: ADME
[6] = Half life in rat liver microsomes at 10 uM; type: ADME, Microsome
Method in brief: (§1)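 Half-life was measured with compound at 10 µM in human or rat liver microsomes.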

[7] = Mean residence time in Sprague-Dawley rat plasma at 5 mg/kg, po; type: ADME, organism-based; parameters: dose 5 mg/kg, route oral
Method in brief: (§2)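 Male Sprague-Dawley rats, fasted overnight, given 5 mg/kg by oral gavage in 0.5% methocel/0.3% Tween-80. Plasma was pooled from three animals at each time point over 0–8 h. Compound was quantified after liquid–liquid extraction by HPLC with UV detection.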

[8] = Solubility in phosphate buffer at pH 7.2 after 24 hrs by shake flask method; type: physicochemical
[9] = molecular target: Cytochrome P450 2C9 (Homo sapiens, UniProt P11712); experiment: Inhibition of CYP2C9; type: ADME
[10] = organism: Homo sapiens; experiment: Protein binding in human plasma by equilibrium dialysis method; conditions: read-out: PPB (converted)
[11] = (§3) Half life in human liver microsomes at 10 uM; type: ADME, Microsome; conditions: liver microsomes; method in brief: as §1
[12] = Permeability across human Caco-2 cells; type: ADME, cell-based; conditions: read-out: permeability
[13] = Cmax in Sprague-Dawley rat plasma at 5 mg/kg, po; type: ADME, organism-based; parameters: dose 5 mg/kg, route oral; method in brief: as §2
[14] = AUC in Sprague-Dawley rat plasma at 5 mg/kg, po; type: ADME, organism-based; parameters: dose 5 mg/kg, route oral; method in brief: as §2
[15] = Tmax in Sprague-Dawley rat plasma at 5 mg/kg, po; type: ADME, organism-based; parameters: dose 5 mg/kg, route oral; method in brief: as §2
[16] = molecular target: Cytochrome P450 3A4 (Homo sapiens, UniProt P08684); experiment: Inhibition of CYP3A4; type: ADME
[17] = test system: Liver microsomes; experiment: as §3; type: ADME, Microsome; conditions: microsomes, 10 µM; method in brief: as §1

Cytochrome P450 2C19, sequence (P33261 whole entry): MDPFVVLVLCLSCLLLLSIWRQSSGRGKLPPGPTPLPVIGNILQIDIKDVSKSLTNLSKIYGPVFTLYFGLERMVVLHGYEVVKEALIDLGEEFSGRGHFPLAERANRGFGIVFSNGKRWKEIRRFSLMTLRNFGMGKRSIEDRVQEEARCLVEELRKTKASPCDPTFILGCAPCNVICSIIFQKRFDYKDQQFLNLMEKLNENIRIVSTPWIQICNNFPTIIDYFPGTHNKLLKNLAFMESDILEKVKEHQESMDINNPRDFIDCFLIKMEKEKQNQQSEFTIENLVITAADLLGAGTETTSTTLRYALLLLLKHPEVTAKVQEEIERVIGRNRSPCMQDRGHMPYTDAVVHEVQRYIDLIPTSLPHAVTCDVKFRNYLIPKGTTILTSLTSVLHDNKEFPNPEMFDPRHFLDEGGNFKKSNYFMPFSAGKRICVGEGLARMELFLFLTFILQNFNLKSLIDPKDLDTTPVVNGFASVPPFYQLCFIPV
Cytochrome P450 2C9, sequence (P11712 whole entry): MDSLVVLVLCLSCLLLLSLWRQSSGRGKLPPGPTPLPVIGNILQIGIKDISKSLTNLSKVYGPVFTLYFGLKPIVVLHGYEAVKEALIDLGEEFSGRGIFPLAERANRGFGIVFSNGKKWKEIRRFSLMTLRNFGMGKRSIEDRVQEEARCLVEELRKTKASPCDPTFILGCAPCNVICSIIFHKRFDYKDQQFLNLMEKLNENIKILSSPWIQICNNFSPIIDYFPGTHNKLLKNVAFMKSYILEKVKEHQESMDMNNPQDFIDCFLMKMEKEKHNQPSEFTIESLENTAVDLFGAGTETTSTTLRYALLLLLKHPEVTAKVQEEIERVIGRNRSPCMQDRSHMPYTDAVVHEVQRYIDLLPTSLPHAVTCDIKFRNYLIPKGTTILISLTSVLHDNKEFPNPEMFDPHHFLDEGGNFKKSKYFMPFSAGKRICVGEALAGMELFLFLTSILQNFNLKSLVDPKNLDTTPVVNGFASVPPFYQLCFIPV
Cytochrome P450 3A4, sequence (P08684 whole entry): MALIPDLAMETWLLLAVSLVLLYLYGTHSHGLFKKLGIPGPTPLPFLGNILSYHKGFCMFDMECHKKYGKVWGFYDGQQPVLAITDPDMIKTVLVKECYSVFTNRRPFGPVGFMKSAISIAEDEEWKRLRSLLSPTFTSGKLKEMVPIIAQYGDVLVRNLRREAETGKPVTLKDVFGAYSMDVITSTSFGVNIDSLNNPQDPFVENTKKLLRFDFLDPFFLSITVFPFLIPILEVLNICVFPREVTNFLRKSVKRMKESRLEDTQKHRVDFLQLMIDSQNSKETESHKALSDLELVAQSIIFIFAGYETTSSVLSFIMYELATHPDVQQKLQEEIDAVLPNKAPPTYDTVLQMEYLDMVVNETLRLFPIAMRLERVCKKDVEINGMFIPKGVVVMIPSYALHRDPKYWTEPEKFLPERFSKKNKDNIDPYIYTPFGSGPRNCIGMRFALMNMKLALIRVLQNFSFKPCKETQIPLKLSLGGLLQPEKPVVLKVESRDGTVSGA

IC50 [1] [µM]	Compound	CC50 [2] [µM]	EC50 [3] [µM]	IC50 [4] [µM]	other results
0.16	O=C(N[C@@H](Cc1c[nH]c2ccc(O)cc12)C(=O)O)c1ccc2c(c1)nc(-c1ccsc1)n2C1CCCCC1				
	O=C(O)/C=C/c1ccc(NC(=O)C2(NC(=O)c3ccc4c(c3)nc(-c3ccccn3)n4C3CCCCC3)CCCC2)cc1	> 10	0.58	> 250	IC50 [5]: 7.4 µM; half-life at 10 µM [6]: 17 min; MRT [7]: 44.4 min; solubility thermodynamic at 24 h [8]: 100 µg/mL (≈ 173 µM); IC50 [9]: 4 µM; fraction unbound [10]: 0.124; half-life at 10 µM [11]: 67 min; Papp [12]: 9.5 ×10⁻⁶ cm/s; Cmax [13]: 580 nM; AUC [14]: 0.51 µM·h; Tmax [15]: 30 min
	O=C(O)/C=C/c1ccc(NC(=O)C2(NC(=O)c3ccc4c(c3)nc(-c3ccoc3)n4C3CCCCC3)CCCC2)cc1	> 10	0.88	> 250	IC50 [5]: 7.7 µM; half-life at 10 µM [6]: 54 min; solubility thermodynamic at 24 h [8]: 125 µg/mL (≈ 221 µM); IC50 [9]: 11.5 µM; half-life at 10 µM [11]: 77 min; Papp [12]: 3.9 ×10⁻⁶ cm/s
0.52	O=C(N[C@@H](Cc1c[nH]c2ccc(O)cc12)c1cscn1)c1ccc2c(c1)nc(-c1ccsc1)n2C1CCCCC1	> 10	2.9		
1.16	O=C(N[C@@H](Cc1c[nH]c2ccc(O)cc12)c1cscn1)c1ccc2c(c1)nc(-c1ccccc1)n2C1CCCCC1	> 10	2.4		
0.06	Cn1cccc1-c1nc2cc(C(=O)N[C@@H](Cc3c[nH]c4ccc(O)cc34)C(=O)O)ccc2n1C1CCCCC1				
0.73	Cn1cccc1-c1nc2cc(C(=O)N[C@@H](Cc3c[nH]c4ccc(O)cc34)c3cscn3)ccc2n1C1CCCCC1	> 10	2.7		
0.03	O=C(N[C@@H](Cc1c[nH]c2ccc(O)cc12)C(=O)O)c1ccc2c(c1)nc(-c1ccoc1)n2C1CCCCC1				
0.08	O=C(N[C@@H](Cc1c[nH]c2ccc(O)cc12)C(=O)O)c1ccc2c(c1)nc(-c1cccs1)n2C1CCCCC1				
0.27	O=C(N[C@@H](Cc1c[nH]c2ccc(O)cc12)c1cscn1)c1ccc2c(c1)nc(-c1ccco1)n2C1CCCCC1	> 10	3.4		
0.22	O=C(N[C@@H](Cc1c[nH]c2ccc(O)cc12)c1cscn1)c1ccc2c(c1)nc(-c1ccoc1)n2C1CCCCC1	> 10	3.6		solubility thermodynamic at 24 h [8]: < 0.1 µg/mL; IC50 [16]: 0.44 µM; t1/2 [17]: 26 min
0.69	O=C(N[C@@H](Cc1c[nH]c2ccc(O)cc12)c1cscn1)c1ccc2c(c1)nc(-c1ccccn1)n2C1CCCCC1	> 10	1.9		
0.23	O=C(N[C@@H](Cc1c[nH]c2ccc(O)cc12)C(=O)O)c1ccc2c(c1)nc(-c1ccccc1)n2C1CCCCC1				
0.14	O=C(N[C@@H](Cc1c[nH]c2ccc(O)cc12)C(=O)O)c1ccc2c(c1)nc(-c1ccccn1)n2C1CCCCC1				
0.08	O=C(N[C@@H](Cc1c[nH]c2ccc(O)cc12)C(=O)O)c1ccc2c(c1)nc(-c1ccco1)n2C1CCCCC1				
0.45	O=C(N[C@@H](Cc1c[nH]c2ccc(O)cc12)c1cscn1)c1ccc2c(c1)nc(-c1cccs1)n2C1CCCCC1	> 10	2.8		

Compound	IC50 [1] [µM]	CC50 [2] [µM]	EC50 [3] [µM]	IC50 [4] [µM]	other results
O=C(O)/C=C/c1ccc(NC(=O)C2(NC(=O)c3ccc4c(c3)nc(-c3ccccc3)n4C3CCCCC3)CCC2)cc1	0.2	> 10	1.2	> 250	
O=C(O)/C=C/c1ccc(NC(=O)C2(NC(=O)c3ccc4c(c3)nc(-c3ccsc3)n4C3CCCCC3)CCC2)cc1	0.12	> 10	1.5	> 250	
O=C(O)/C=C/c1ccc(NC(=O)C2(NC(=O)c3ccc4c(c3)nc(-c3ccccn3)n4C3CCCCC3)CCC2)cc1	0.1	> 10	0.7	> 250	
O=C(O)/C=C/c1ccc(NC(=O)C2(NC(=O)c3ccc4c(c3)nc(-c3cccs3)n4C3CCCCC3)CCC2)cc1	0.11	> 10	1.2	> 250	
Cn1cccc1-c1nc2cc(C(=O)NC3(C(=O)Nc4ccc(/C=C/C(=O)O)cc4)CCC3)ccc2n1C1CCCCC1	0.09	> 10	0.7	> 250	
O=C(O)/C=C/c1ccc(NC(=O)C2(NC(=O)c3ccc4c(c3)nc(-c3ccoc3)n4C3CCCCC3)CCC2)cc1	0.05	> 10	1.1	> 250	
O=C(O)/C=C/c1ccc(NC(=O)C2(NC(=O)c3ccc4c(c3)nc(-c3ccco3)n4C3CCCCC3)CCC2)cc1	0.11	> 10	1.2	> 250	
